Assay results as given in ChEMBL document CHEMBL3352730, “Synthesis and effects on cell viability of flavonols and 3-methyl ether derivatives on human leukemia cells” (Eur J Med Chem, 2014).

Tests used:
[1] = Cytotoxicity against human HL60 cells after 72 hrs by MTT assay; assay type: functional, cell-based; details: HL-60, 72 h
Summary of the method: (§1)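 MTT colorimetric assay with 72 h continuous exposure. IC50 was fitted per experiment by non-linear regression. Values are means with SE from at least three independent experiments, each run in triplicate.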

[2] = system: HL-60; experiment: Induction of apoptosis in human HL60 cells at 30 uM after 24 hrs by propidium iodide staining based flow cytometry (reference value: 3.8 +/- 0.6%); assay type: functional
[3] = Cytotoxicity against human HL60/MX1 cells after 72 hrs by MTT assay; assay type: functional, cell-based; details: HL60/MX1, 72 h; summary of the method: as §1
[4] = system: Raji; experiment: Cytotoxicity against human Raji cells after 72 hrs by MTT assay; assay type: functional, cell-based; summary of the method: as §1

SMILES | IC50 [1] | further results
O=c1c(O)c(-c2ccc(O)c(O)c2)oc2cc(O)cc(O)c12 [QUERCETIN] | 47 µM | 
COc1ccc(-c2oc3ccccc3c(=O)c2OC)cc1 | 39 µM | 
COc1c(-c2ccc(Cl)cc2)oc2ccccc2c1=O | 26 µM | 
COc1ccc(-c2oc3ccccc3c(=O)c2OC)c(OC)c1 | 34 µM | 
COc1ccc(-c2oc3cc(OC)ccc3c(=O)c2OC)cc1 | 122 µM | 
COc1cc(O)c2c(=O)c(OC)c(-c3ccc(OC)c(OC)c3)oc2c1 [RETUSIN] | 28 µM | 
COc1ccc2c(=O)c(OC)c(-c3ccc(OC)c(C)c3OC)oc2c1 | 27 µM | 
COc1c(-c2cccc3ccccc23)oc2ccccc2c1=O | 16 µM | 
COc1ccccc1-c1oc2ccccc2c(=O)c1O | 30 µM | 
O=c1c(O)c(-c2ccccc2Cl)oc2ccccc12 | 10.7 µM | Activity [2]: 14.9%; IC50 [3]: > 30 µM; IC50 [4]: > 30 µM
COc1cc(-c2oc3ccccc3c(=O)c2O)cc(OC)c1OC | 138 µM | 
COc1ccc(-c2oc3ccccc3c(=O)c2OC)c(OC)c1C | 96 µM | 
COc1ccc2c(=O)c(OC)c(-c3cc(OC)c(OC)c(OC)c3)oc2c1 | 21 µM | 
COc1ccc(-c2oc3ccccc3c(=O)c2O)c(OC)c1C | 32 µM | 
COc1cc([C@@H]2c3cc4c(cc3[C@@H](O[C@@H]3O[C@@H]5CO[C@@H](C)O[C@H]5[C@H](O)[C@H]3O)[C@H]3COC(=O)[C@H]23)OCO4)cc(OC)c1O [ETOPOSIDE] | 0.6 µM | 
COc1ccc(-c2oc3cc(OC)ccc3c(=O)c2O)cc1 | 148 µM | 
O=c1c(O)c(-c2ccc(Cl)cc2)oc2ccccc12 | 102 µM | 
COc1ccc(-c2oc3ccccc3c(=O)c2O)c(OC)c1 | 53 µM | 
COc1c(-c2ccc(Br)cc2)oc2ccccc2c1=O | 21 µM | 
COc1ccccc1-c1oc2ccccc2c(=O)c1OC | 98 µM | 
COc1ccc2c(=O)c(O)c(-c3cc(OC)c(OC)c(OC)c3)oc2c1 | 34 µM | 
